Assay results reported in ChEMBL document CHEMBL1157556, “Synthesis and biological screening of a combinatorial library of beta-chlorovinyl chalcones as anticancer, anti-inflammatory and antimicrobial agents” (Bioorg Med Chem, 2010).
In brackets after ≈: the same amount, converted by molar mass.

What was measured:
THP-1 [1] = assay: Antiinflammatory activity in human THP1 cells assessed as inhibition of LPS-induced IL6 release at 10 uM after 24 hrs by ELISA; assay type: functional; conditions: THP-1, 24 h
Method in brief: (§1)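 THP-1 cells grown in RPMI 1640 with 10% FBS, penicillin and streptomycin, then PMA-differentiated. Compounds in 0.5% DMSO preincubated 30 min at 37 °C before LPS (E. coli 0127:B8) stimulation. TNF-α and IL-6 release measured by kit per the manufacturer (BD Biosciences). Percent inhibition calculated relative to control. Dexamethasone 1 µM as reference.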

THP-1 [2] = assay: Antiinflammatory activity in human THP1 cells assessed as inhibition of LPS-induced TNFalpha release at 10 uM after 24 hrs by ELISA; assay type: functional; conditions: THP-1, 24 h; method in brief: as §1
THP-1 [3] = assay: Cytotoxicity against human THP1 cells assessed as CCK8 release at 10 uM after 24 hrs by ELISA; assay type: cell-based; conditions: thp-1, 24 h
Method in brief: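 Same THP-1 cytokine-assay cells, with compounds in 0.5% DMSO and LPS stimulation, were scored in parallel for cytotoxicity by CCK-8.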

ACHN = assay: Anticancer activity against human ACHN cells at 10 uM after 48 hrs by propidium iodide fluorescence assay; assay type: functional
Method in brief: (§2)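 Propidium iodide DNA-fluorescence assay. Seeding 3000–7500 cells/well, 24 h recovery at 37 °C in 5% CO₂. Compounds in 0.1% DMSO added to triplicate wells at 10 µM. Flavopiridol 700 nM and gemcitabine 500 nM as reference inhibitors. Plates frozen at −80 °C for 24 h, thawed to room temperature, fluorescence read at excitation 530 nm and emission 620 nm. Percent cytotoxicity calculated.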

PANC-1 = assay: Anticancer activity against human PANC1 cells at 10 uM after 48 hrs by propidium iodide fluorescence assay; assay type: functional; method in brief: as §2
Calu-1 = assay: Anticancer activity against human Calu1 cells at 10 uM after 48 hrs by propidium iodide fluorescence assay; assay type: functional; method in brief: as §2
NCI-H460 = assay: Anticancer activity against human H460 cells at 10 uM after 48 hrs by propidium iodide fluorescence assay; assay type: functional; method in brief: as §2
HCT-116 = assay: Anticancer activity against human HCT116 cells at 10 uM after 48 hrs by propidium iodide fluorescence assay; assay type: functional; method in brief: as §2
Escherichia coli [4] = assay: Antibacterial activity against Escherichia coli MTCC 1650 after 24 hrs; assay type: functional; conditions: MTCC 1650, 24 h
Method in brief: (§3)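 Agar well diffusion on Mueller Hinton agar seeded with 0.1 mL of a 10⁵ cfu/mL suspension in 0.85% saline. Compounds dissolved in DMSO, final concentrations 25–250 µg/mL, 0.1 mL loaded per 6 mm well. DMSO (1%) control; tetracycline (10 µg/mL) reference. Duplicate plates incubated 24 h at 37 °C. Inhibition zone read in mm. MIC taken as lowest concentration giving complete growth inhibition.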

Proteus vulgaris [5] = assay: Antibacterial activity against Proteus vulgaris MTCC 1771 after 24 hrs; assay type: functional; conditions: MTCC 1771, 24 h; method in brief: as §3
Klebsiella pneumoniae [6] = assay: Antibacterial activity against Klebsiella pneumoniae NCIM 2957 after 24 hrs; assay type: functional; conditions: NCIM 2957, 24 h; method in brief: as §3
Staphylococcus aureus [7] = assay: Antibacterial activity against Staphylococcus aureus MTCC 96 after 24 hrs; assay type: functional; conditions: MTCC 96, 24 h; method in brief: as §3
Bacillus subtilis [8] = assay: Antibacterial activity against Bacillus subtilis MTCC 1789 after 24 hrs; assay type: functional; conditions: MTCC 1789, 24 h; method in brief: as §3
Escherichia coli [9] = assay: Antibacterial activity against Escherichia coli MTCC 1650 at 50 ug/ml after 24 hrs agar diffusion method; assay type: functional; conditions: MTCC 1650, 24 h, read-out: IZ; method in brief: as §3
Bacillus subtilis [10] = assay: Antibacterial activity against Bacillus subtilis MTCC 1789 at 50 ug/ml after 24 hrs agar diffusion method; assay type: functional; conditions: MTCC 1789, 24 h, read-out: IZ; method in brief: as §3
Aspergillus niger = assay: Antifungal activity against Aspergillus niger MTCC 1781 at 100 ug/ml after 48 hrs agar diffusion method; assay type: functional; conditions: for zone of inhibition at 100 µg/mL: MTCC 1781, 48 h, read-out: IZ
Method in brief: (§4)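 Fungal spore suspensions in sterile distilled water adjusted to 10⁶ cfu/mL; 0.1 mL spread on Sabouraud dextrose agar. Wells of 6 mm filled with 0.1 mL compound dilution in DMSO. DMSO (1%) control; nystatin (30 µg/mL) reference. Duplicate plates incubated at 28 °C for 48 h. Activity read as inhibition zone diameter in mm.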

Aspergillus flavus = assay: Antifungal activity against Aspergillus flavus MTCC 2501 at 100 ug/ml after 48 hrs agar diffusion method; assay type: functional; conditions: for zone of inhibition at 100 µg/mL: MTCC 2501, 48 h, read-out: IZ; method in brief: as §4
Trichoderma viride = assay: Antifungal activity against Trichoderma viride MTCC 167 at 100 ug/ml after 48 hrs agar diffusion method; assay type: functional; conditions: for zone of inhibition at 100 µg/mL: MTCC 167, 48 h, read-out: IZ; method in brief: as §4
Proteus vulgaris [11] = assay: Antibacterial activity against Proteus vulgaris MTCC 1771 at 50 ug/ml after 24 hrs agar diffusion method; assay type: functional; conditions: MTCC 1771, 24 h, read-out: IZ; method in brief: as §3
Klebsiella pneumoniae [12] = assay: Antibacterial activity against Klebsiella pneumoniae NCIM 2957 at 50 ug/ml after 24 hrs agar diffusion method; assay type: functional; conditions: NCIM 2957, 24 h, read-out: IZ; method in brief: as §3
Staphylococcus aureus [13] = assay: Antibacterial activity against Staphylococcus aureus MTCC 96 at 50 ug/ml after 24 hrs agar diffusion method; assay type: functional; conditions: MTCC 96, 24 h, read-out: IZ; method in brief: as §3
Candida albicans = assay: Antifungal activity against Candida albicans MTCC 227 at 100 ug/ml after 48 hrs agar diffusion method; assay type: functional; conditions: MTCC 227, 48 h, read-out: IZ; method in brief: as §4
Penicillium chrysogenum = assay: Antifungal activity against Penicillium chrysogenum MTCC 1996 at 100 ug/ml after 48 hrs agar diffusion method; assay type: functional; conditions: for zone of inhibition at 100 µg/mL: MTCC 1996, 48 h, read-out: IZ; method in brief: as §4

Compound	inhibition at 10 µM (THP-1 [1])	inhibition at 10 µM (THP-1 [2])	Activity (THP-1 [3])	Activity (ACHN)	Activity (PANC-1)	Activity (Calu-1)	Activity (NCI-H460)	Activity (HCT-116)	MIC (Escherichia coli [4])	MIC (Proteus vulgaris [5])	MIC (Klebsiella pneumoniae [6])	MIC (Staphylococcus aureus [7])	MIC (Bacillus subtilis [8])	zone of inhibition at 50 µg/mL (Escherichia coli [9])	zone of inhibition at 50 µg/mL (Bacillus subtilis [10])	zone of inhibition at 100 µg/mL (Aspergillus niger)	zone of inhibition at 100 µg/mL (Aspergillus flavus)	zone of inhibition at 100 µg/mL (Trichoderma viride)	zone of inhibition at 50 µg/mL (Proteus vulgaris [11])	zone of inhibition at 50 µg/mL (Klebsiella pneumoniae [12])	also measured
COc1ccc(C(=O)/C=C/C=C(\Cl)c2ccc(OC)cc2OC)cc1	40%	0%	35%	33%	7%	7%	15%	0%	50 µg/mL (≈ 139 µM)	50 µg/mL (≈ 139 µM)	50 µg/mL (≈ 139 µM)	50 µg/mL (≈ 139 µM)	50 µg/mL (≈ 139 µM)	10 mm	12 mm	11 mm	10 mm	12 mm			
COc1ccc(/C(Cl)=C/C=C/C(=O)c2ccc(OC)cc2OC)cc1	49%	0%	0%	33%	31%	31%	33%	31%	50 µg/mL (≈ 139 µM)	50 µg/mL (≈ 139 µM)	50 µg/mL (≈ 139 µM)	50 µg/mL (≈ 139 µM)	50 µg/mL (≈ 139 µM)	14 mm	20 mm	15 mm	12 mm	14 mm	15 mm	12 mm	zone of inhibition at 50 µg/mL (Staphylococcus aureus [13]): 12 mm; zone of inhibition at 100 µg/mL (Candida albicans): 8 mm; zone of inhibition at 100 µg/mL (Penicillium chrysogenum): 12 mm
CN(C)[C@@H]1C(O)=C(C(N)=O)C(=O)[C@@]2(O)C(O)=C3C(=O)c4c(O)cccc4[C@@](C)(O)[C@H]3C[C@@H]12 [TETRACYCLINE]														15 mm	18 mm				16 mm	20 mm	zone of inhibition at 50 µg/mL (Staphylococcus aureus [13]): 18 mm
COc1ccc(C(=O)/C=C/C=C(\Cl)c2ccc(Br)cc2)cc1	97%	66%	30%	39%	25%	29%	20%	20%	50 µg/mL (≈ 132 µM)	50 µg/mL (≈ 132 µM)	50 µg/mL (≈ 132 µM)	50 µg/mL (≈ 132 µM)	50 µg/mL (≈ 132 µM)				8 mm	8 mm		11 mm	zone of inhibition at 50 µg/mL (Staphylococcus aureus [13]): 12 mm; zone of inhibition at 100 µg/mL (Penicillium chrysogenum): 12 mm
COc1ccc(C(=O)/C=C/C=C(\Cl)c2ccc(OC)cc2OC)c(OC)c1	27%	0%	0%	26%	23%	24%	18%	29%	50 µg/mL (≈ 129 µM)	50 µg/mL (≈ 129 µM)	50 µg/mL (≈ 129 µM)	50 µg/mL (≈ 129 µM)	50 µg/mL (≈ 129 µM)			13 mm			13 mm		
NYSTATIN																					inhibition zone (IZ) (Aspergillus niger): 13 mm; inhibition zone (IZ) (Aspergillus flavus): 16 mm; inhibition zone (IZ) (Trichoderma viride): 12 mm; inhibition zone (IZ) (Penicillium chrysogenum): 14 mm
